Results on two compounds are retold here after ChEMBL document CHEMBL5230083, “Novel 2, 5-diketopiperazine derivatives as potent selective histone deacetylase 6 inhibitors: Rational design, synthesis and antiproliferative activity” (Eur J Med Chem, 2020).

The source made the active and inactive calls.

For series [1], the species on record is Homo sapiens. In words: Selectivity index, ratio of IC50 for inhibition of HDAC1 (unknown origin) to IC50 for inhibition of HDAC6 (unknown origin). An outline of the steps: (§1)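 Ratio of IC50 values, each from a Fluor de Lys fluorogenic HDAC assay run in duplicate.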
The species entered for series [2] is Homo sapiens. In words: Selectivity index, ratio of IC50 for inhibition of HDAC8 (unknown origin) to IC50 for inhibition of HDAC6 (unknown origin). An outline of the steps:
as §1

Another series deals with HL-60. The series is described as follows: Antiproliferative activity against human HL-60 cells assessed as cell growth at 10 uM incubated for 48 hrs by SRB assay relative to control. The series is classed as functional. The conditions noted are these: read-out: Activity. An outline of the steps: (§2)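 Single-concentration screen at 10 μM run by NCI on its NCI-60 human tumour panel (blood, lung, colon, CNS, melanoma, ovary, kidney, prostate, breast), following the NCI-60 published methodology. Read-out is growth percent relative to untreated cells.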

A further series deals with K562. In words: Antiproliferative activity against human K562 cells assessed as cell growth at 10 uM incubated for 48 hrs by SRB assay relative to control. The series is classed as functional. The conditions noted are these: read-out: Activity. In short, it runs like this:
as §2

The subject of the next series is MOLT-4. The series is described as follows: Antiproliferative activity against human MOLT-4 cells assessed as cell growth at 10 uM incubated for 48 hrs by SRB assay relative to control. The series is classed as functional. The conditions noted are these: read-out: Activity. An outline of the steps:
as §2

A further series concerns SNB-19. The series is described as follows: Antiproliferative activity against human SNB-19 cells assessed as cell growth at 10 uM incubated for 48 hrs by SRB assay relative to control. The series is classed as functional. The settings on record: read-out: Activity. In short, it runs like this: (§3)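 NCI-60 single-dose screen: compounds tested at 10 μM, and growth percent of each cell line calculated. The full method follows the NCI DTP protocol.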
On the technique in general: In SRB staining, fixed cells bind dye roughly in proportion to their protein.

In a further series the test system is OVCAR-4. The series is described as follows: Antiproliferative activity against human OVCAR-4 cells assessed as cell growth at 10 uM incubated for 48 hrs by SRB assay relative to control. The series is classed as functional. The conditions noted are these: read-out: Activity. An outline of the steps:
as §2

Another series deals with NCI/ADR-RES. In words: Antiproliferative activity against human NCI/ADR-RES cells assessed as cell growth at 10 uM incubated for 48 hrs by SRB assay relative to control. The series is classed as functional. The conditions noted are these: read-out: Activity. In short, it runs like this:
as §2

The subject of a further series is 786-0. In words: Antiproliferative activity against human 786-0 cells assessed as cell growth at 10 uM incubated for 48 hrs by SRB assay relative to control. The series is classed as functional. The conditions noted are these: read-out: Activity. An outline of the steps:
as §2

The subject of another series is UO-31. In words: Antiproliferative activity against human UO-31 cells assessed as cell growth at 10 uM incubated for 48 hrs by SRB assay relative to control. The series is classed as functional. The conditions noted are these: read-out: Activity. In short, it runs like this: as §3
For the next series, the system named is T47D. The series is described as follows: Antiproliferative activity against human T47D cells assessed as cell growth at 10 uM incubated for 48 hrs by SRB assay relative to control. The series is classed as functional. The settings on record: read-out: Activity. An outline of the steps: as §3
Series [3] has as its system A549. In words: Antiproliferative activity against human A549 cells assessed as inhibition of cell growth incubated for 72 hrs by alamar blue assay. The series is classed as functional, cell-based. The conditions noted are these: A549, 72 h. In short, it runs like this:
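Cells grown in IMDM with 20% FBS and penicillin/streptomycin at 37 °C, 5% CO2. Compound added to plated cells for 72 h. Alamar blue (1 mM solution) then added for 5–6 h, and fluorescence read at 530/590 nm. IC50 derived for single-agent treatment.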

Series [4] concerns A549. In words: Antiproliferative activity against human A549 cells assessed as inhibition of cell growth incubated for 72 hrs in presence of adriamycin by alamar blue assay. The series is classed as functional, cell-based. The conditions noted are these: A549, 72 h. An outline of the steps: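 Alamar blue assay in IMDM/20% FBS at 37 °C, 5% CO2. Cells were exposed to the two agents together for 72 h, with 5–6 h Alamar blue and fluorescence at 530/590 nm. IC50 in combination was determined. CI50 = IC50Ac/IC50As + IC50Bc/IC50Bs, comparing combination with single-agent IC50s.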
In general terms: Resazurin is reduced to fluorescent resorufin, in cell work by metabolically active cells.

Series [5] concerns A549. The series is described as follows: Synergistic antiproliferative activity against human A549 cells assessed as combination index incubated for 72 hrs presence of adriamycin by alamar blue assay. The series is classed as functional.
Series [6] can be described thus: Microsomal stability in human liver microsomes assessed as half life at 0.5 uM prewarmed for 5 mins followed by NADPH addition and measured for 90 mins by LC-MS/MS analysis. The series is classed as ADME, Microsome. The settings on record: time 95 min. An outline of the steps: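 Incubation held 0.8 mg/mL human liver microsomes, MgCl2, potassium phosphate buffer pH 7.4 and 0.5 μM compound. After 5 min prewarming at 37 °C, NADPH started the reaction.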
In general terms: Microsomes from liver hold many membrane-bound enzymes, among them those of drug oxidation.

Series [7] has as its target Histone deacetylase 3 (Homo sapiens) (UniProt O15379). The series is described as follows: Inhibition of HDAC3 (unknown origin) using Fluor de lys as substrate by fluorescence based analysis. An outline of the steps: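 Fluor de Lys fluorogenic substrate/developer activity assay, run by a contract lab. […] Experiments were run in duplicate.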
A further series addresses Histone deacetylase 4 (Homo sapiens, UniProt P56524). The series is described as follows: Inhibition of HDAC4 (unknown origin) using Fluor de lys as substrate by fluorescence based analysis.
In the next series the target is Histone deacetylase 5 (Homo sapiens, UniProt Q9UQL6). The series is described as follows: Inhibition of HDAC5 (unknown origin) using Fluor de lys as substrate by fluorescence based analysis.
Sequence of Histone deacetylase 5 (Q9UQL6 whole entry): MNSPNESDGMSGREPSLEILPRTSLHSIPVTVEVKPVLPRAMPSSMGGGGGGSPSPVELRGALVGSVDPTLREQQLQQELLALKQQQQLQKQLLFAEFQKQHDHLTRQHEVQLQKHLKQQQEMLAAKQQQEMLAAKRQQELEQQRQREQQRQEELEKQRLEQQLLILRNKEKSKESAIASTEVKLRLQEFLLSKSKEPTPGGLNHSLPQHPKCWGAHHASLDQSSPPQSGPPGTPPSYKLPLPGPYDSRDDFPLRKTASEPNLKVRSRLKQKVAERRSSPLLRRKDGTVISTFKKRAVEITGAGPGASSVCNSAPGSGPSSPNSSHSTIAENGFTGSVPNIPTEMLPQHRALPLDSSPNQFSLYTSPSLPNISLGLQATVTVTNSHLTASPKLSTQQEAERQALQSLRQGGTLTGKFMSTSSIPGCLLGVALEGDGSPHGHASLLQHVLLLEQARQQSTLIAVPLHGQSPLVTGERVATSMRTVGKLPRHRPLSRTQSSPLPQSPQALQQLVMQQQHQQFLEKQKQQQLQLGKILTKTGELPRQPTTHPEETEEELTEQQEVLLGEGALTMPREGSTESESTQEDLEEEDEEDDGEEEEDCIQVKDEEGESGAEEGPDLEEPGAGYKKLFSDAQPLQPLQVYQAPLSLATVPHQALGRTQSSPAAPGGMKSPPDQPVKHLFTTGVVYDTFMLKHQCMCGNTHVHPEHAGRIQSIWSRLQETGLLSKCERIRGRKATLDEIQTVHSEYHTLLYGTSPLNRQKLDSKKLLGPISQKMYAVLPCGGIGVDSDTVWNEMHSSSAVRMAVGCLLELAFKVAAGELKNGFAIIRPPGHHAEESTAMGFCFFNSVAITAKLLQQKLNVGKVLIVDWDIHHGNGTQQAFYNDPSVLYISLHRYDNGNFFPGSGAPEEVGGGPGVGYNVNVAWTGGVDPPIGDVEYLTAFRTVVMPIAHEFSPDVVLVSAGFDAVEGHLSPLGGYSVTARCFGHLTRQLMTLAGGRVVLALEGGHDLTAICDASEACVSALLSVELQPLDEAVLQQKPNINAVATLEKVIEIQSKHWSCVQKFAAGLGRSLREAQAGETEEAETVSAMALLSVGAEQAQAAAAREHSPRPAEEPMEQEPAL
For another series, the target named is Histone deacetylase 9 (Homo sapiens, UniProt Q9UKV0). In words: Inhibition of HDAC9 (unknown origin) using Fluor de lys as substrate by fluorescence based analysis.
Sequence of Histone deacetylase 9 (Q9UKV0 whole entry): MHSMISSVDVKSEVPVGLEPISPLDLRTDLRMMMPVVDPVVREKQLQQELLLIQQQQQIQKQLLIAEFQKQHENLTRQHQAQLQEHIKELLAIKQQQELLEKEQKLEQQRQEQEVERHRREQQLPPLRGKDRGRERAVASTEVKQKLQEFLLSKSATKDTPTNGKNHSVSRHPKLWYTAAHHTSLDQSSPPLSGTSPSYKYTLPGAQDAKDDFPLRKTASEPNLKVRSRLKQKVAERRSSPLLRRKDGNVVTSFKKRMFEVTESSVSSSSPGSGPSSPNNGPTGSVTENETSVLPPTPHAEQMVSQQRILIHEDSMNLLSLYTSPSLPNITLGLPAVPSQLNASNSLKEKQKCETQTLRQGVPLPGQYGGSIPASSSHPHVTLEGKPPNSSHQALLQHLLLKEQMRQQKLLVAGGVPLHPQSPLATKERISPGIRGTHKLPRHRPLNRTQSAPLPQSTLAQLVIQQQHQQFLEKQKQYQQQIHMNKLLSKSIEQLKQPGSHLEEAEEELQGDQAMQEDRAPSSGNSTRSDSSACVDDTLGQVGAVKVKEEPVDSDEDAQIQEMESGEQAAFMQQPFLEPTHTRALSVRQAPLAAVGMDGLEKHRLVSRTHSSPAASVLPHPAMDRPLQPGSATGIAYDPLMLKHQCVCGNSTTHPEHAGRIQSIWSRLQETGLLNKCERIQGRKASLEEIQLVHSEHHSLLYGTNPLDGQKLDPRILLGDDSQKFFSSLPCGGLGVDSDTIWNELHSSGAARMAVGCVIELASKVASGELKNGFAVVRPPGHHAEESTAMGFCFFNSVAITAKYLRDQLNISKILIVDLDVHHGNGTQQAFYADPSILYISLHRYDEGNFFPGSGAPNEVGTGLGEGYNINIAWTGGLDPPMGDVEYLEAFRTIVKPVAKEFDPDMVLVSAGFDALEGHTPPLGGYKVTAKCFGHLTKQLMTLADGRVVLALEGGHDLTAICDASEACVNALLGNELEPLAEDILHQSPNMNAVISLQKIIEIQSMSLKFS
The target of series [8] is Polyamine deacetylase HDAC10 (Homo sapiens, UniProt Q969S8). In words: Inhibition of HDAC10 (unknown origin) incubated for 1 hr by TR-FRET analysis.
Sequence of Polyamine deacetylase HDAC10 (Q969S8 whole entry): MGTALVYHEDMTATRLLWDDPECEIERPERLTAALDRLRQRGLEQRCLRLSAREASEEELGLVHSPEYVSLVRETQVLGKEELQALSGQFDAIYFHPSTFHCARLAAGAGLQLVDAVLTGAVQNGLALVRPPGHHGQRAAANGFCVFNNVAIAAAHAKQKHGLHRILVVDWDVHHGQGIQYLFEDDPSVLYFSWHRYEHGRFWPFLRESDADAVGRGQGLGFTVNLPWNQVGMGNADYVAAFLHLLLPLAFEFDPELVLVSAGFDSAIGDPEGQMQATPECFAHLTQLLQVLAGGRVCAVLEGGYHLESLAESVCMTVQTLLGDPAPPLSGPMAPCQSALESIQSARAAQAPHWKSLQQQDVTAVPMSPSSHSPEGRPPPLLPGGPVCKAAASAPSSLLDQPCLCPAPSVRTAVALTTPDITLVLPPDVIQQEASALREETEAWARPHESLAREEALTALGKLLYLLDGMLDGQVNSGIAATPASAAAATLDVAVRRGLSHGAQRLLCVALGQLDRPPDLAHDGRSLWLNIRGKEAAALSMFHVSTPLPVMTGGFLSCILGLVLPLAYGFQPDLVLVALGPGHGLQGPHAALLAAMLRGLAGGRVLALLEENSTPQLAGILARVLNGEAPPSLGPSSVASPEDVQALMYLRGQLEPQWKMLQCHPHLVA
In the next series the target is Histone deacetylase 11 (Homo sapiens, UniProt Q96DB2). In words: Inhibition of HDAC11 (unknown origin) using Fluor de lys as substrate by fluorescence based analysis.
Sequence of Histone deacetylase 11 (Q96DB2 whole entry): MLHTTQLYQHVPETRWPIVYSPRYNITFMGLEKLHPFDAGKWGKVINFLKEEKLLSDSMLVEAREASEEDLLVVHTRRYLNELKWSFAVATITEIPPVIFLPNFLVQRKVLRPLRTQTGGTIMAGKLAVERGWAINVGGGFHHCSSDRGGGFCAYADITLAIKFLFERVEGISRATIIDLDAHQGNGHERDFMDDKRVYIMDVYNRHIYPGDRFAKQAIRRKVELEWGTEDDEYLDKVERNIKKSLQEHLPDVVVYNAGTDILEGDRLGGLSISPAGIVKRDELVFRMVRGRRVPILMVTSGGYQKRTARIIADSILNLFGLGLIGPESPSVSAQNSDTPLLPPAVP
The target in series [9] is Protein deacetylase HDAC6 (Homo sapiens) (UniProt Q9UBN7). In words: Inhibition of HDAC6 in human HCT-116 cells assessed as increase in acetylated alpha-tubulin level incubated for 24 hrs by Western blot analysis. The series is classed as cell-based. The conditions noted are these: dose 0.1-10 µM. In short, it runs like this: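 HCT116 cells were seeded overnight, then treated at 0.1, 1 and 10 μM for 24 h. Cells were lysed with protein extraction reagent plus EDTA-free protease inhibitors. 30 µg protein per sample was resolved by SDS-PAGE and blotted to nitrocellulose. Ac-α-tubulin and Ac-H3 were probed and detected by ECL.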
Sequence of Protein deacetylase HDAC6 (Homo sapiens) (Q9UBN7 whole entry): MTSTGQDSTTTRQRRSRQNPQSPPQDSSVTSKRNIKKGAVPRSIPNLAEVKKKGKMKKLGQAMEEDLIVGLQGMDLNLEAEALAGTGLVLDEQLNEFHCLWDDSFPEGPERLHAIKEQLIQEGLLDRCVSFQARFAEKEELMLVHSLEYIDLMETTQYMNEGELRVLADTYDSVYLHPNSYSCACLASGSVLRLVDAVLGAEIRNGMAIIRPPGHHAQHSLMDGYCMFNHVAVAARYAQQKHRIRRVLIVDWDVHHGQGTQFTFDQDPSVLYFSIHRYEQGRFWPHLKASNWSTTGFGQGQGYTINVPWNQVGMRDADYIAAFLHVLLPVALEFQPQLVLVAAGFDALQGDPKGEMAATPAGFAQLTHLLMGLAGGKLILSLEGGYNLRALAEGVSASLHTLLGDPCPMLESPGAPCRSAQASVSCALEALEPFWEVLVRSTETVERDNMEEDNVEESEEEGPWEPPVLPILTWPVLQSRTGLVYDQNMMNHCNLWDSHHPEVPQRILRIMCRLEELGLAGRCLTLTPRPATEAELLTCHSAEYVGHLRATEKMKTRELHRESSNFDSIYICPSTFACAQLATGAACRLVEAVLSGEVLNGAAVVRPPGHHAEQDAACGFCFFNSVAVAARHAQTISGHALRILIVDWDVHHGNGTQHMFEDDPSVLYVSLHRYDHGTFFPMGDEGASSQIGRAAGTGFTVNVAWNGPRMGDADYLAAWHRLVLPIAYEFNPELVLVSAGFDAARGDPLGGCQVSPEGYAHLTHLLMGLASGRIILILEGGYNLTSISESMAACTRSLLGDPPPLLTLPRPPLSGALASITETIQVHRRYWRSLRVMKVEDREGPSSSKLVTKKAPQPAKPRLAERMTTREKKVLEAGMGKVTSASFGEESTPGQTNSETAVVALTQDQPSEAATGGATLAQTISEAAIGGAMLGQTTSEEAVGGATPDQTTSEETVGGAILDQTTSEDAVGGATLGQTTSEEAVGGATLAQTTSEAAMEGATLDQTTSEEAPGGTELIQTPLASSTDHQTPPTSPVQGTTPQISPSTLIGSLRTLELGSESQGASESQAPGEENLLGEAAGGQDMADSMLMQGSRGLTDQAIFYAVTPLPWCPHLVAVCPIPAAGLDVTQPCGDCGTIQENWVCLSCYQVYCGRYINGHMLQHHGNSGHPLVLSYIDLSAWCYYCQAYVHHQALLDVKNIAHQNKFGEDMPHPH

The test system of the next series is NCI-H226. In words: Antiproliferative activity against human NCI-H226 cells assessed as cell growth at 10 uM incubated for 48 hrs by SRB assay relative to control. The conditions noted are these: read-out: Activity. The series is classed as functional. In short, it runs like this:
as §2

Sequence of Histone deacetylase 3 (Homo sapiens) (O15379 whole entry): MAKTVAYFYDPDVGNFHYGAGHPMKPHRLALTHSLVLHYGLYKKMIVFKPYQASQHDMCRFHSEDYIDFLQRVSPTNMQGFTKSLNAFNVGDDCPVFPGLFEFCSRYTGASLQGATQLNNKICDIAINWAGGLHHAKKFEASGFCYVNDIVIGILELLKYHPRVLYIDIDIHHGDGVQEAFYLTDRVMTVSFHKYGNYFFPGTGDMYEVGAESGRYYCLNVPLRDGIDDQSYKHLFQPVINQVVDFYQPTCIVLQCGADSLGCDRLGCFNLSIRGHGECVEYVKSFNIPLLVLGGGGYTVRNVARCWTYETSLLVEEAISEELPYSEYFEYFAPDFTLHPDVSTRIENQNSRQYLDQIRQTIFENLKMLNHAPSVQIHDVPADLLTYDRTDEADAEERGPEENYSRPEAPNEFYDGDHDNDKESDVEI

With `O=C(NO)c1ccc(CN2CC(=O)N(Cc3ccccc3)[C@H](Cc3ccccc3)C2=O)cc1`, the Ratio IC50 was determined as 981 in the series listed under Homo sapiens [1] and 15 in the series filed under Homo sapiens [2]. Besides, the growth at 10 µM turned out to be 102% in the series with HL-60; 76.4% with K562; 76.7% in the series on MOLT-4; 85.4% in the series with SNB-19; 66.5% in the series on OVCAR-4; 94.5% with NCI/ADR-RES. In addition, the growth at 10 µM was determined as 94.8% with 786-0, 69.5% with UO-31 and 69.1% in the series on T47D. Also, the IC50 (commonly the midpoint of a concentration-inhibition curve) in the series on A549 [3] came out at 100 µM; in the series with A549 [4] it was 8.17 µM. For the same compound, the CI with A549 [5] is on record as 0.676. Besides, the half-life – broadly, the time needed for the level to fall by half in the phase considered – at 0.5 µM in series [6] is 9.7 h.

Regarding `O=C1CN(Cc2ccc(C(=O)NO)cc2)C(=O)[C@@H](Cc2c[nH]c3ccccc23)N1`, in series [7], the inhibition entry was “inactive”. The IC50 came to 5.62 µM against Histone deacetylase 4; 4.37 µM against Histone deacetylase 5; 2.56 µM on Histone deacetylase 9; 0.105 µM in [8]; 1.8 µM against Histone deacetylase 11. The inhibition entry in series [9] was “Dose-Dependent Effect”. Besides, the growth at 10 µM in the series with HL-60 was 126%; in the series with K562, 100%; in the series on MOLT-4 it was 86.8%; with NCI-H226, 97.6%; with SNB-19, 96.8%; in the series on NCI/ADR-RES, 104%. Further, the growth at 10 µM with 786-0 is 83%; in the series on UO-31 it was 91.1%; in the series with T47D it was 87.3%.
